Data from ChEMBL document CHEMBL1158789, “Sesquiterpenes from the red alga Laurencia tristicha” (J Nat Prod, 2005).
Converted amounts (≈) assume the structure as drawn.

Key:
Format in all cases: functional, cell-based
HCT-8 = test: Cytotoxicity against human HCT8 cells by MTT assay
In short: (§1)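 Human tumour lines (A549 lung adenocarcinoma, BGC-823 stomach cancer, Bel 7402 hepatoma, HCT-8 colon cancer, HeLa) were exposed to the compounds and viability was read by MTT. Potency was expressed as IC50 in μg/mL.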

A549 = test: Cytotoxicity against human A549 cells by MTT assay; in short: as §1
Bel-7402 = test: Cytotoxicity against human Bel7402 cells by MTT assay; in short: as §1
HeLa = test: Cytotoxicity against human HeLa cells by MTT assay; in short: as §1
BGC-823 = test: Cytotoxicity against human BGC823 cells by MTT assay; in short: as §1

Compound	IC50 (HCT-8)	IC50 (A549)	IC50 (Bel-7402)	IC50 (HeLa)	IC50 (BGC-823)
Cc1ccc([C@]2(C)CC[C@@H](C(C)(C)O)O2)cc1	> 10 µg/mL	> 10 µg/mL	> 10 µg/mL	> 10 µg/mL	> 10 µg/mL
C=C1[C@](C)(O)CC[C@@]1(C)c1ccc(C)cc1	> 10 µg/mL	> 10 µg/mL	> 10 µg/mL	> 10 µg/mL	> 10 µg/mL
C=C1[C@](C)(O)CC[C@@]1(C)c1ccc(C)cc1O	> 10 µg/mL	> 10 µg/mL	> 10 µg/mL	> 10 µg/mL	> 10 µg/mL
Cc1cc2c(cc1O)C[C@]1(CC[C@@H]3C[C@@]31C)O2	> 10 µg/mL	> 10 µg/mL	> 10 µg/mL	> 10 µg/mL	> 10 µg/mL
Cc1ccc(C(C)(O)C/C=C/C(C)(C)O)cc1 (stereo not given)	> 10 µg/mL	> 10 µg/mL	> 10 µg/mL	> 10 µg/mL	> 10 µg/mL
C=C1[C@]2(C)CC[C@@]1(C)c1cc(Br)c(C)cc1O2	> 10 µg/mL	> 10 µg/mL	> 10 µg/mL	> 10 µg/mL	> 10 µg/mL
Cc1ccc([C@]2(C)CC[C@H](C(C)(C)O)O2)cc1	> 10 µg/mL	> 10 µg/mL	> 10 µg/mL	> 10 µg/mL	> 10 µg/mL
Cc1ccc([C@]2(C)CC[C@@H]3C[C@@]32C)cc1O	> 10 µg/mL	> 10 µg/mL	> 10 µg/mL	> 10 µg/mL	> 10 µg/mL
C=C1[C@](C)(O)CC[C@@]1(C)c1ccc(C)c(O)c1	> 10 µg/mL	> 10 µg/mL	> 10 µg/mL	> 10 µg/mL	> 10 µg/mL
Cc1cc2c(cc1Br)[C@]1(C)CC[C@H](C)[C@]1(CO)O2 [APLYSINOL]	> 10 µg/mL	> 10 µg/mL	> 10 µg/mL	> 10 µg/mL	> 10 µg/mL
Cc1cc2c(cc1Br)[C@]1(C)CC[C@H](C)[C@]1(C)O2 [APLYSIN]	> 10 µg/mL	> 10 µg/mL	> 10 µg/mL	> 10 µg/mL	> 10 µg/mL
CC(C)=CCCC(C)(O)c1ccc(C)cc1 (stereo not given) [GOSSONOROL]	> 10 µg/mL	> 10 µg/mL	> 10 µg/mL	> 10 µg/mL	> 10 µg/mL
CC1(C)[C@]23C[C@H](Br)[C@@](C)(Cl)C[C@@H]2O[C@]1(Br)[C@H](O)[C@H]1O[C@]13C [JOHNSTONOL]	> 10 µg/mL	> 10 µg/mL	> 10 µg/mL	> 10 µg/mL	> 10 µg/mL
Cc1cc(O)c([C@]2(C)CC[C@@H]3C[C@@]32C)cc1-c1cc([C@]2(C)CC[C@@H]3C[C@@]32C)c(O)cc1C [LAUREBIPHENYL]	1.77 µg/mL (≈ 4.11 µM)	1.68 µg/mL (≈ 3.9 µM)	1.91 µg/mL (≈ 4.44 µM)	1.61 µg/mL (≈ 3.74 µM)	1.22 µg/mL (≈ 2.83 µM)
